Assay results of several laboratories.
Each line is one published result; the experiments were not run side by side. pIC50: −log10 of the molar value.
Observed: cell growth or viability

Structure (SMILES)	cell line	test	conditions	measurement	result
CC1(C)CC[C@]2(C(=O)O)CC[C@]3(C)C(=CC[C@@H]4[C@@]5(C)CC[C@H](O)C(C)(C)[C@@H]5CC[C@]43C)[C@@H]2C1	ECa-109	MTT	48 h	pIC50	4.11
CC[C@@H](C)[C@H](N)C(=O)N1Cc2ccccc2C1	Kasumi 1	ATP luminescence	48 h	pIC50	< 4.22
CC1=C(O)C(=O)C=C2C1=CC=C1[C@@]2(C)CC[C@@]2(C)[C@@H]3C[C@](C)(C(=O)OCCCCO)CC[C@]3(C)CC[C@]12C	MGC-803	MTT	48 h	pIC50	6.57
CCc1c2c(nc3ccc(O)cc13)-c1cc3c(c(=O)n1C2)COC(=O)[C@]3(O)CC	COS-7	ATP luminescence	–	pIC50	3.88
N[C@@H](CC(=O)N1CCN(C(c2ccc(F)cc2)c2ccc(F)cc2)CC1)C(=O)N1Cc2ccccc2C1	Kasumi 1	ATP luminescence	48 h	pIC50	4.39
CC1=C(O)C(=O)C=C2C1=CC=C1[C@@]2(C)CC[C@@]2(C)[C@@H]3C[C@](C)(C(=O)OCCCCCO)CC[C@]3(C)CC[C@]12C	MGC-803	MTT	48 h	pIC50	6.49
CCOC(=O)c1[nH]c(Br)c(-c2ccc(SC)cc2)c1Br	MDA-MB-435	SRB	–	pIC50	6.20
COc1cc(Nc2nccc(-c3cnn4nc(OC)ccc34)n2)cc(C(F)(F)F)c1	NCI-N87	ATP luminescence	–	pIC50	6.19
CC(=O)OCCOC(=O)[C@]1(C)CC[C@]2(C)CC[C@]3(C)C4=CC=C5C(=CC(=O)C(O)=C5C)[C@]4(C)CC[C@@]3(C)[C@@H]2C1	MGC-803	MTT	48 h	pIC50	6.39
Cc1cccc(-n2ncc(Br)c(Br)c2=O)c1	NCI-H2030	resazurin	96 h	pIC50	6.43
OCc1ccc2c(c1C#Cc1ccc(O)cc1)C(c1ccc(O)cc1)(c1ccc(O)cc1)c1cc(O)ccc1-2	MGC-803	MTT	48 h	pIC50	< 4.30
CC(C)n1c(/C=C/C(O)CC(O)CC(=O)O)c(-c2ccc(F)cc2)c2ccccc21 (stereo not drawn)	SW480	SRB	72 h	IC50	4.24 µg/mL
CC1=C(O)C(=O)C=C2C1=CC=C1[C@@]2(C)CC[C@@]2(C)[C@@H]3C[C@](C)(C(=O)OCCCCCCCO)CC[C@]3(C)CC[C@]12C	MGC-803	MTT	48 h	pIC50	6.40
CC(=O)O[C@@]12CO[C@@H]1C[C@H](O)[C@@]1(C)C(=O)[C@H](O)C3=C(C)[C@@H](OC(=O)[C@H](O)[C@@H](NC(=O)OC(C)(C)C)c4ccccc4)C[C@@](O)([C@@H](OC(=O)c4ccccc4)[C@H]21)C3(C)C	143B	resazurin	72 h	pIC50	8.54
O=C(c1ccc(OCCN2CCCCC2)cc1)c1c(-c2ccc(O)cc2)sc2cc(O)ccc12	COS-7	ATP luminescence	–	pIC50	4.70
CC1=C(O)C(=O)C=C2C1=CC=C1[C@@]2(C)CC[C@@]2(C)[C@@H]3C[C@](C)(C(=O)OCCO)CC[C@]3(C)CC[C@]12C	MGC-803	MTT	48 h	pIC50	6.43
Cc1ccc(-c2ccc(O)cc2)c(C(=C2C=CC(=O)C=C2)c2ccc(O)cc2)c1C#Cc1ccc(O)cc1	MGC-803	MTT	48 h	pIC50	4.82
CC1=C(O)C(=O)C=C2C1=CC=C1[C@@]2(C)CC[C@@]2(C)[C@@H]3C[C@](C)(C(=O)OCCCn4ccc5ccccc54)CC[C@]3(C)CC[C@]12C	MGC-803	MTT	48 h	pIC50	5.96
Cc1ccc(C(=O)N(CCCN)[C@@H](c2nc3cc(Cl)ccc3c(=O)n2Cc2ccccc2)C(C)C)cc1	MM1.S	ATP luminescence	72 h	pIC50	7.90
CC1(C)[C@@H](O)CC[C@]2(C)[C@H]3C(=O)C=C4[C@@H]5C[C@@](C)(C(=O)O)CC[C@]5(C)CC[C@@]4(C)[C@]3(C)CC[C@@H]12	ECa-109	MTT	48 h	pIC50	4.72
O=c1[nH]c(=O)n([C@H]2C[C@H](O)[C@@H](CO)O2)cc1F	FM3A/0	MTT	72 h	pIC50	8.49
